Measurements: ChEMBL document CHEMBL5316304, “Collaborative Virtual Screening Identifies a 2-Aryl-4-aminoquinazoline Series with Efficacy in an In Vivo Model of Trypanosoma cruzi Infection” (J Med Chem, 2023)
≈ marks a conversion by molar mass, not a printed value.

Assays:
Trypanosoma cruzi [1] = assay: Antitrypanosomal activity against intracellular Trypanosoma cruzi infected in human U2OS cells assessed as parasite growth inhibition incubated for 72 hrs by confocal microscopy; format: functional, organism-based; conditions: Trypanosoma cruzi, U2OS, 72 h
[2] = Selectivity index, ratio of IC50 for human U2OS cells to IC50 for intracellular Trypanosoma cruzi infected in human U2OS cells; format: toxicity, cell-based
In short: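 Host U2OS cell counts and intracellular parasite infection ratio were read from the same 72 h DRAQ5-stained confocal imaging assay. CC50 and EC50 came from 4-parameter logistic fits, and the selectivity index is their ratio.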

[3] = Plasma protein binding in mouse at 2 uM incubated for 6 hrs by LC/MS/MS analysis; format: ADME
[4] = Intrinsic clearance in mouse liver microsomes at 1 uM incubated for 15 to 30 mins by LC/MS/MS analysis; format: ADME, Microsome; conditions: time 15-30 min
[5] = Intrinsic clearance in human liver microsomes at 1 uM incubated for 15 to 30 mins by LC/MS/MS analysis; format: ADME, Microsome; conditions: time 15-30 min
[6] = Kinetic solubility of compound in aqueous buffer at pH 6.8 incubated for 16 to 24 hrs by HPLC analysis; format: physicochemical; conditions: time 16-24 hrs, read-out: Kinetic_solubility
[7] = Permeability of compound incubated for 3 hrs by PAMPA assay; format: ADME; conditions: read-out: permeability
[8] = Oral bioavailability in Balb/C mouse plasma at 50 mg/kg by LC/MS/MS analysis; format: ADME, organism-based; conditions: in vivo
[9] = Toxicity in Balb/C mouse assessed as drug tolerability at 50 mg/kg, po by LC/MS/MS analysis; format: organism-based; conditions: in vivo
[10] = Toxicity in Balb/C mouse assessed as drug tolerability at 50 mg/kg, po bid measured after 5 days by LC/MS/MS analysis; format: organism-based; conditions: in vivo, 120 h, time 5 day
In short: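 Healthy female mice, one per group, were dosed orally twice daily for 5 days at 10, 50 or 100 mg/kg, with vehicle controls (0.5% HPMC/0.5% benzyl alcohol/0.4% Tween 80 in water). Readouts were mortality, clinical signs, body weight, food consumption and gross pathology.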

[11] = Cmax in Balb/C mouse at 50 mg/kg, po or 0.1 mg/kg, iv by LC/MS/MS analysis; format: ADME, organism-based; set-up: dose 50 mg/kg, route po; conditions: in vivo
In short: (§1)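 Female Balb/c mice dosed i.v. 0.1 mg/kg as part of a five-compound cassette, and p.o. 50 mg/kg, without ABT. PK parameters came from concentration–time profiles. Brain-to-plasma ratio was taken at 1 h.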

[12] = AUC (0 to last) in Balb/C mouse at 50 mg/kg, po or 0.1 mg/kg, iv by LC/MS/MS analysis; format: ADME, organism-based; set-up: dose 50 mg/kg, route po; conditions: in vivo; in short: as §1
[13] = Volume of distribution at steady state in Balb/C mouse plasma at 50 mg/kg, po or 0.1 mg/kg, iv by LC/MS/MS analysis; format: ADME, organism-based; conditions: in vivo; in short: as §1
[14] = Half life in Balb/C mouse at 50 mg/kg, po by LC/MS/MS analysis; format: ADME, organism-based; conditions: in vivo
In short: (§2)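 Female Balb/c mice received a single i.v. dose of 1 mg/kg and a single oral dose of 50 mg/kg. PK parameters came from blood concentration–time profiles. Brain-to-plasma ratio was taken at 0.5 h.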

[15] = Ratio of drug level in Balb/C mouse brain to plasma at 50 mg/kg, po or 0.1 mg/kg, iv measured after 1 hr by LC/MS/MS analysis; format: ADME, organism-based; in short: as §1
[16] = Cmax in Balb/C mouse at 12.5 mg/kg, po or 2 mg/kg, iv in presence of ABT by LC/MS/MS analysis; format: ADME, organism-based; set-up: dose 12.5 mg/kg, route po; conditions: in vivo
In short: (§3)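 Female Balb/c mice (n = 3 per route) dosed i.v. 2 mg/kg and p.o. 12.5 mg/kg. 1-Aminobenzotriazole, a CYP450 inhibitor, was given p.o. at 50 mg/kg 2 h before each dose. Parameters were derived from blood concentration–time profiles.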

[17] = AUC (0 to last) in Balb/C mouse at 12.5 mg/kg, po or 2 mg/kg, iv in presence of ABT by LC/MS/MS analysis; format: ADME, organism-based; set-up: dose 12.5 mg/kg, route po; conditions: in vivo; in short: as §3
[18] = Volume of distribution at steady state in Balb/C mouse plasma at 12.5 mg/kg, po or 2 mg/kg, iv in presence of ABT by LC/MS/MS analysis; format: ADME, organism-based; conditions: in vivo; in short: as §3
[19] = Half life in Balb/C mouse plasma at 2 mg/kg, iv in presence of ABT by LC/MS/MS analysis; format: ADME, organism-based; in short: as §3
[20] = Half life in Balb/C mouse plasma at 12.5 mg/kg, po in presence of ABT by LC/MS/MS analysis; format: ADME, organism-based; in short: as §3
[21] = Oral bioavailability in Balb/C mouse at 12.5 mg/kg in presence of ABT by LC/MS/MS analysis; format: ADME, organism-based; conditions: in vivo; in short: as §3
[22] = Toxicity in Balb/C mouse assessed as drug tolerability at 12.5 mg/kg, po by LC/MS/MS analysis; format: organism-based; conditions: in vivo
Trypanosoma cruzi [23] = assay: Antitrypanosomal activity against acute-stage Trypanosoma cruzi CL Brener infected in BALB/c mouse assessed as reduction in parasite burden at 50 mg/kg, po bid administered for 5 days by bioluminescence imaging based analysis relative to control; format: functional; set-up: scale not given: the % may be the effect or the level left; conditions: time 5 day
[24] = Toxicity in BALB/c mouse infected with acute Trypanosoma cruzi CL Brener assessed as adverse effects at 50 mg/kg, po bid; format: organism-based; conditions: in vivo
[25] = Cmax in Balb/C mouse at 50 mg/kg, po or 1 mg/kg, iv by LC/MS/MS analysis; format: ADME, organism-based; set-up: dose 50 mg/kg, route po; conditions: in vivo; in short: as §2
[26] = AUC (0 to last) in Balb/C mouse at 50 mg/kg, po or 1 mg/kg, iv by LC/MS/MS analysis; format: ADME, organism-based; set-up: dose 50 mg/kg, route po; conditions: in vivo; in short: as §2
[27] = Volume of distribution at steady state in Balb/C mouse plasma at 50 mg/kg, po or 1 mg/kg, iv by LC/MS/MS analysis; format: ADME, organism-based; conditions: in vivo; in short: as §2
[28] = Half life in Balb/C mouse at 1 mg/kg, iv by LC/MS/MS analysis; format: ADME, organism-based; conditions: in vivo; in short: as §2
[29] = Ratio of drug level in Balb/C mouse brain to plasma at 50 mg/kg, po or 1 mg/kg, iv measured after 0.5 hrs by LC/MS/MS analysis; format: ADME, organism-based; in short: as §2
[30] = Toxicity in Balb/C mouse assessed as adverse reactions at 50 mg/kg, po by LC/MS/MS analysis; format: organism-based; conditions: in vivo

Compound: c1ccc(-c2nc(N3CCC(c4ccccn4)C3)c3ccccc3n2)nc1 (racemic)
- IC50 (Trypanosoma cruzi [1]): 790 nM
- Selectivity Index [2]: 9.1
- PPB [3]: 99.9%
- intrinsic clearance (CLint) [4]: 258 µL/min/mg
- CLint [5]: 73 µL/min/mg
- solubility kinetic [6]: 83 µg/mL (≈ 235 µM)
- Papp at 3 h [7]: 31.9 ×10⁻⁶ cm/s
- F [8]: 50%
- Activity [9]: Non-Toxic
- Activity [10]: Non-Toxic
- Cmax [11]: 3360 ng/mL
- AUC(0-t) [12]: 9610 ng·h/mL
- Vdss [13]: 0.77 L/kg
- half-life [14]: 7.2 h
- BPR [15]: 1.66
- Cmax [16]: 4243 ng/mL
- AUC(0-t) [17]: 26900 ng·h/mL
- Vdss [18]: 0.94 L/kg
- half-life [19]: 1 h
- half-life [20]: 3.3 h
- F [21]: 67%
- Activity [22]: Toxic
- Activity (Trypanosoma cruzi [23]): 89.9%
- Activity [24]: Non-Toxic

Compound: CC(C)(Nc1nc(-c2ccccn2)nc2ccccc12)c1ccccn1
- IC50 (Trypanosoma cruzi [1]): 1000 nM
- selectivity ratio ([2]; U2OS cells, read-out: Selectivity Index): 25
- PPB [3]: 94.2%
- solubility kinetic [6]: 83 µg/mL (≈ 243 µM)
- Papp at 3 h [7]: 25.8 ×10⁻⁶ cm/s
- Cmax [25]: 6240 ng/mL
- AUC(0-t) [26]: 59900 ng·h/mL
- F [8]: > 100%
- Vdss [27]: 0.909 L/kg
- half-life [28]: 1.13 h
- BPR [29]: 1.6
- Activity [9]: Non-Toxic
- Activity [10]: Toxic
- Activity [30]: Non-Toxic
